From ChEMBL document CHEMBL4033657, “N-Aryl-N'-ethyleneaminothioureas effectively inhibit acetylcholinesterase 1 from disease-transmitting mosquitoes” (Eur J Med Chem, 2017)

Tests used:
Anopheles gambiae [1] = assay: Insecticidal activity against 3rd instar larvae of Anopheles gambiae Kisumu assessed as mortality at 25 uM administered via de-chlorinated tap water after 48 hrs; type: functional
Anopheles gambiae [2] = assay: Insecticidal activity against 3rd instar larvae of Anopheles gambiae Kisumu assessed as mortality at 25 uM administered via de-chlorinated tap water after 24 hrs; type: functional
Method in brief: (§1)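 Kenyan strains were reared at 27-28 °C, about 80% humidity, 12/12 h light. Per compound and concentration, 25 third-instar larvae were placed in 100 ml de-chlorinated water containing the compound and kept under insectary conditions. The negative control was plain water; the positive control was propoxur at 25 µM. Mortality was scored at 24 h; 75 treated and 50 control larvae in total.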

Anopheles gambiae [3] = assay: Insecticidal activity against five days old adult Anopheles gambiae Kisumu assessed as mortality at 6.25 ng applied topically on upper part of pronotum after 24 hrs; type: functional
Aedes aegypti [4] = assay: Insecticidal activity against five days old adult Aedes aegypti Mombasa assessed as mortality at 2 mM applied topically on upper part of pronotum after 24 hrs (reference value: 2 to 10%); type: functional; conditions: topical
Acetylcholinesterase [5] = molecular target: T1, Acetylcholinesterase (Anopheles gambiae, UniProt Q869C3); assay: Inhibition of recombinant full length Anopheles gambiae AChE1 expressed in baculovirus-infected Sf9 insect cells using acetylthiocholine iodide as substrate measured over 60 secs by Ellman's method
[6] = Inhibition of recombinant full length Aedes aegypti AChE1 expressed in baculovirus-infected Sf9 insect cells using acetylthiocholine iodide as substrate measured over 60 secs by Ellman's method
Method in brief: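 Secreted, non-purified recombinant enzyme in growth medium, tested as enzyme source. Ellman assay at 30 °C in 0.1 M phosphate buffer pH 7.4 with 0.2 mM DTNB and 1 mM acetylthiocholine iodide; A412 followed over 60 s. Compound (100 mM DMSO stock) tested at eight concentrations, maximum 1 mM. Activity set relative to eight uninhibited controls per plate; IC50 from three-parameter variable-slope fit; 2-3 independent replicates.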

Acetylcholinesterase [7] = molecular target: Acetylcholinesterase (Homo sapiens, UniProt P22303); assay: Inhibition of recombinant human AChE expressed in HEK293F cells using acetylthiocholine iodide as substrate measured over 60 secs by Ellman's method; parameters: species or system HEK293
[8] = Selectivity ratio of IC50 for recombinant human AChE expressed in HEK293F cells to IC50 for recombinant full length Anopheles gambiae AChE1 expressed in baculovirus-infected Sf9 insect cells
Method in brief: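 Ratio of the hAChE IC50 divided by the higher of the AgAChE1 or AaAChE1 IC50. Each IC50 came from an Ellman assay (1 mM acetylthiocholine, 0.2 mM DTNB, pH 7.4, 30 °C) with eight concentrations up to 1 mM, using 2-3 replicates.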

Acetylcholinesterase [9] = molecular target: Acetylcholinesterase (Anopheles gambiae, UniProt Q869C3, G122S); assay: Inhibition of recombinant full length Anopheles gambiae AChE1 G122S mutant expressed in baculovirus-infected Sf9 insect cells using acetylthiocholine iodide as substrate measured over 60 secs by Ellman's method
Acetylcholinesterase [10] = molecular target: T1, Acetylcholinesterase; assay: Inhibition of AChE1 in Anopheles gambiae head extract using acetylthiocholine iodide as substrate measured over 60 secs by Ellman's method
Acetylcholinesterase [11] = molecular target: T1, Acetylcholinesterase; assay: Inhibition of AChE1 in Anopheles gambiae body extract using acetylthiocholine iodide as substrate measured over 60 secs by Ellman's method
Anopheles gambiae [12] = assay: Insecticidal activity against five days old adult Anopheles gambiae Kisumu assessed as mortality at 0.01 nmol applied topically on upper part of pronotum after 24 hrs; type: functional
Anopheles gambiae [13] = assay: Insecticidal activity against five days old adult Anopheles gambiae Kisumu assessed as mortality at 0.2 nmol applied topically on upper part of pronotum after 24 hrs; type: functional
Anopheles gambiae [14] = assay: Insecticidal activity against five days old adult Anopheles gambiae Kisumu assessed as mortality at 1 nmol applied topically on upper part of pronotum after 24 hrs; type: functional
Aedes aegypti [15] = assay: Insecticidal activity against 3rd instar larvae of Aedes aegypti Mombasa assessed as mortality at 50 uM administered via de-chlorinated tap water after 24 hrs; type: functional; method in brief: as §1
Aedes aegypti [16] = assay: Insecticidal activity against 3rd instar larvae of Aedes aegypti Mombasa assessed as mortality at 300 uM administered via de-chlorinated tap water after 24 hrs; type: functional; method in brief: as §1
Aedes aegypti [17] = assay: Insecticidal activity against 3rd instar larvae of Aedes aegypti Mombasa assessed as mortality at 500 uM administered via de-chlorinated tap water after 24 hrs; type: functional; method in brief: as §1
Anopheles gambiae [18] = assay: Insecticidal activity against 3rd instar larvae of Anopheles gambiae Kisumu assessed as mortality at 50 uM administered via de-chlorinated tap water after 24 hrs; type: functional; method in brief: as §1
Anopheles gambiae [19] = assay: Insecticidal activity against 3rd instar larvae of Anopheles gambiae Kisumu assessed as mortality at 300 uM administered via de-chlorinated tap water after 24 hrs; type: functional; method in brief: as §1
Anopheles gambiae [20] = assay: Insecticidal activity against 3rd instar larvae of Anopheles gambiae Kisumu assessed as mortality at 500 uM administered via de-chlorinated tap water after 24 hrs; type: functional; method in brief: as §1
Aedes aegypti [21] = assay: Insecticidal activity against five days old adult Aedes aegypti Mombasa assessed as mortality at 0.2 nmol applied topically on upper part of pronotum after 24 hrs; type: functional
Aedes aegypti [22] = assay: Insecticidal activity against five days old adult Aedes aegypti Mombasa assessed as mortality at 1 nmol applied topically on upper part of pronotum after 24 hrs; type: functional
Anopheles gambiae [23] = assay: Insecticidal activity against 3rd instar larvae of Anopheles gambiae Kisumu assessed as mortality at 50 uM administered via de-chlorinated tap water after 48 hrs; type: functional
Anopheles gambiae [24] = assay: Insecticidal activity against 3rd instar larvae of Anopheles gambiae Kisumu assessed as mortality at 300 uM administered via de-chlorinated tap water after 48 hrs; type: functional
Anopheles gambiae [25] = assay: Insecticidal activity against 3rd instar larvae of Anopheles gambiae Kisumu assessed as mortality at 500 uM administered via de-chlorinated tap water after 48 hrs; type: functional
Anopheles gambiae [26] = assay: Insecticidal activity against five days old adult Anopheles gambiae Kisumu assessed as mortality at 0.1 mM applied topically on upper part of pronotum after 24 hrs (reference value: 0%); type: functional; conditions: topical
Anopheles gambiae [27] = assay: Insecticidal activity against five days old adult Anopheles gambiae Kisumu assessed as mortality at 2 mM applied topically on upper part of pronotum after 24 hrs (reference value: 3 to 17%); type: functional; conditions: topical
Anopheles gambiae [28] = assay: Insecticidal activity against five days old adult Anopheles gambiae Kisumu assessed as mortality at 10 mM applied topically on upper part of pronotum after 24 hrs (reference value: 8 to 16%); type: functional; conditions: topical
Anopheles gambiae [29] = assay: Insecticidal activity against five days old adult Anopheles gambiae Kisumu assessed as mortality at 10 mM applied topically on upper part of pronotum after 48 hrs (reference value: 14 to 22%); type: functional; conditions: topical
Aedes aegypti [30] = assay: Insecticidal activity against 3rd instar larvae of Aedes aegypti Mombasa assessed as mortality at 50 uM administered via de-chlorinated tap water after 48 hrs (reference value: 0 to 4%); type: functional
Aedes aegypti [31] = assay: Insecticidal activity against 3rd instar larvae of Aedes aegypti Mombasa assessed as mortality at 300 uM administered via de-chlorinated tap water after 48 hrs (reference value: 0%); type: functional
Aedes aegypti [32] = assay: Insecticidal activity against 3rd instar larvae of Aedes aegypti Mombasa assessed as mortality at 500 uM administered via de-chlorinated tap water after 48 hrs (reference value: 0 to 2%); type: functional
Aedes aegypti [33] = assay: Insecticidal activity against five days old adult Aedes aegypti Mombasa assessed as mortality at 10 mM applied topically on upper part of pronotum after 24 hrs (reference value: 3 to 15%); type: functional; conditions: topical
Aedes aegypti [34] = assay: Insecticidal activity against five days old adult Aedes aegypti Mombasa assessed as mortality at 2 mM applied topically on upper part of pronotum after 48 hrs (reference value: 3 to 12%); type: functional; conditions: topical
Aedes aegypti [35] = assay: Insecticidal activity against five days old adult Aedes aegypti Mombasa assessed as mortality at 10 mM applied topically on upper part of pronotum after 48 hrs (reference value: 3 to 15%); type: functional; conditions: topical

With `CNC(=O)Oc1ccccc1OC(C)C` [PROPOXUR] the mortality at 25 µM (Anopheles gambiae [1]) was 100%, the mortality at 25 µM (Anopheles gambiae [2]) was 100% and the mortality (Anopheles gambiae [3]) was 100%.
Compound `COc1ccc(NC(=S)NCCN2CCOCC2)cc1Cl` has a mortality at 2000 µM (Aedes aegypti [4]) of 5%, an IC50 (Acetylcholinesterase [5]) of 120 nM and an IC50 [6] of 90 nM. It also gave an IC50 (Acetylcholinesterase [7]) of 14000 nM, a Ratio IC50 [8] of 117 and an IC50 (Acetylcholinesterase [9]) of 84000 nM. It also gave an IC50 (Acetylcholinesterase [10]) of 190 nM, an IC50 (Acetylcholinesterase [11]) of 150 nM and a mortality (Anopheles gambiae [12]) of 0%. The mortality (Anopheles gambiae [13]) was 22%, the mortality (Anopheles gambiae [14]) was 70% and the mortality at 50 µM (Aedes aegypti [15]) was 8%. It also gave a mortality at 300 µM (Aedes aegypti [16]) of 64%, a mortality at 500 µM (Aedes aegypti [17]) of 97% and a mortality at 50 µM (Anopheles gambiae [18]) of 1%. For the same compound, the mortality at 300 µM (Anopheles gambiae [19]) was 100%, the mortality at 500 µM (Anopheles gambiae [20]) was 100% and the mortality (Aedes aegypti [21]) was 5%. The mortality (Aedes aegypti [22]) was 0%, the mortality at 50 µM (Anopheles gambiae [23]) was 3% and the mortality at 300 µM (Anopheles gambiae [24]) was 100%. For the same compound, the mortality at 500 µM (Anopheles gambiae [25]) was 100%, the mortality at 100 µM (Anopheles gambiae [26]) was 0% and the mortality at 2000 µM (Anopheles gambiae [27]) was 22%. For the same compound, the mortality at 10000 µM (Anopheles gambiae [28]) was 72%, the mortality at 10000 µM (Anopheles gambiae [29]) was 77% and the mortality at 50 µM (Aedes aegypti [30]) was 13%. The mortality at 300 µM (Aedes aegypti [31]) was 80%, the mortality at 500 µM (Aedes aegypti [32]) was 100% and the mortality at 10000 µM (Aedes aegypti [33]) was 3%. For the same compound, the mortality at 2000 µM (Aedes aegypti [34]) was 5% and the mortality at 10000 µM (Aedes aegypti [35]) was 10%.
